{"source": "ChEMBL document CHEMBL1152867", "about": "“Targeting QseC signaling and virulence for antibiotic development” (Science, 2008)", "key": {"[1]": {"test_system": "Mus musculus", "test": "Toxicity in CD1 mouse assessed as red cell distribution width at 20 mg/kg, po administered daily once for 5 days measured 3 days after final dose", "format": "organism-based", "set-up": "dose 20 mg/kg, route oral", "details": "in vivo, 72 h", "summary_of_the_method": "(§1)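 Female CD-1 mice (~22 g), three per group, given 20 mg/kg by oral gavage once daily for 5 days. Vehicle-only mice served as controls. Animals were weighed and observed daily. Three days after the last dose they were weighed and sacrificed. Blood was taken for chemistry and complete blood counts, and organs were weighed.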"}, "[2]": {"test_system": "Mus musculus", "test": "Toxicity in CD1 mouse assessed as basophil counts at 20 mg/kg, po administered daily once for 5 days measured 3 days after final dose", "format": "organism-based", "set-up": "dose 20 mg/kg, route oral", "details": "in vivo, 72 h", "summary_of_the_method": "as §1"}, "[3]": {"test_system": "Mus musculus", "test": "Toxicity in CD1 mouse assessed as change in spleen weight at 20 mg/kg, po administered daily once for 5 days measured 3 days after final dose", "format": "organism-based", "set-up": "dose 20 mg/kg, route oral", "details": "in vivo, 72 h", "summary_of_the_method": "as §1"}, "[4]": {"test_system": "Francisella tularensis subsp. tularensis SCHU S4", "test": "Bacteriostatic activity against Francisella tularensis SCHU S4 at 1 uM in presence of epinephrine", "format": "functional, organism-based"}, "[5]": {"test_system": "Escherichia coli", "test": "Antibacterial activity against Escherichia coli infected in New Zealand white rabbit assessed as inhibition of bacterial colonization in ileum at 20 mg/kg administered 3 hrs post-bacterial challenge", "format": "functional, organism-based", "set-up": "dose 20 mg/kg"}, "[6]": {"test_system": "Francisella tularensis subsp. tularensis SCHU S4", "test": "Inhibition of virulence gene mip expression in Francisella tularensis SCHU S4 at 5 pM by quantitative real-time PCR", "format": "functional, organism-based"}, "[7]": {"test_system": "Mus musculus", "test": "Toxicity in CD1 mouse assessed as change in liver weight at 20 mg/kg, po administered daily once for 5 days measured 3 days after final dose", "format": "organism-based", "set-up": "dose 20 mg/kg, route oral", "details": "in vivo, 72 h", "summary_of_the_method": "as §1"}, "[8]": {"test": "Terminal half life in CD1 mouse at 20 mg/kg, iv administered as bolus dose", "format": "ADME, organism-based", "set-up": "dose 20 mg/kg, route intravenous", "details": "in vivo, read-out: beta t1/2", "summary_of_the_method": "(§2)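 Groups of three were bled terminally by cardiac puncture at set times. Plasma was acetonitrile-precipitated with internal standard and quantified by electrospray LC/MS/MS against a plasma standard curve (10-1000 ng/ml). Noncompartmental analysis was used.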"}, "[9]": {"test_system": "Mus musculus", "test": "Toxicity in CD1 mouse assessed as monocyte counts at 20 mg/kg, po administered daily once for 5 days measured 3 days after final dose", "format": "organism-based", "set-up": "dose 20 mg/kg, route oral", "details": "in vivo, 72 h", "summary_of_the_method": "as §1"}, "[10]": {"test_system": "Mus musculus", "test": "Toxicity in CD1 mouse assessed as calcium levels at 20 mg/kg, po administered daily once for 5 days measured 3 days after final dose", "format": "organism-based", "set-up": "dose 20 mg/kg, route oral", "details": "in vivo, 72 h", "summary_of_the_method": "as §1"}, "[11]": {"test_system": "Escherichia coli", "test": "Antibacterial activity against Escherichia coli infected in New Zealand white rabbit assessed as inhibition of bacterial colonization in cecum at 20 mg/kg administered 3 hrs post-bacterial challenge", "format": "functional, organism-based", "set-up": "dose 20 mg/kg", "details": "Caecum"}, "[12]": {"test_system": "Mus musculus", "test": "Toxicity in CD1 mouse assessed as hematocrit content at 20 mg/kg, po administered daily once for 5 days measured 3 days after final dose", "format": "organism-based", "set-up": "dose 20 mg/kg, route oral", "details": "in vivo, 72 h", "summary_of_the_method": "as §1"}, "[13]": {"test": "Oral bioavailability in CD1 mouse at 20 mg/kg", "format": "ADME, organism-based", "details": "in vivo", "summary_of_the_method": "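Female CD-1 mice received 20 mg/kg either as an i.v. bolus or by oral gavage, in the same DMSO/PEG400/Tween 80/bicarbonate pH 9 vehicle. Plasma levels were measured by LC/MS/MS. Bioavailability = AUCoral/AUCiv × Doseiv/Doseoral, using noncompartmental AUCs.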"}, "[14]": {"test": "Cmax in CD1 mouse at 20 mg/kg, iv administered as bolus dose", "format": "ADME, organism-based", "set-up": "dose 20 mg/kg, route intravenous", "details": "in vivo", "summary_of_the_method": "as §2"}, "[15]": {"test_system": "Mus musculus", "test": "Toxicity in CD1 mouse assessed as mean corpuscular volume at 20 mg/kg, po administered daily once for 5 days measured 3 days after final dose", "format": "organism-based", "set-up": "dose 20 mg/kg, route oral", "details": "in vivo, 72 h", "summary_of_the_method": "as §1"}, "[16]": {"test_system": "Escherichia coli", "test": "Inhibition of epinephrine-induced Qsec-dependent virulence gene ler expression in Escherichia coli at 5 pM by quantitative real-time PCR", "format": "functional, organism-based"}, "[17]": {"test_system": "Escherichia coli", "test": "Antibacterial activity against Escherichia coli infected in New Zealand white rabbit assessed as inhibition of bacterial colonization in cecum at 20 mg/kg administered 24 hrs post-bacterial challenge", "format": "functional, organism-based", "set-up": "dose 20 mg/kg", "details": "Caecum"}, "[18]": {"test": "Cmax in CD1 mouse at 20 mg/kg, po", "format": "ADME, organism-based", "set-up": "dose 20 mg/kg, route oral", "details": "in vivo", "summary_of_the_method": "(§3)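 Terminal cardiac bleeds were taken in groups of three at set times. Plasma was acetonitrile-precipitated with internal standard and analysed by LC/MS/MS against a spiked-plasma standard curve. Parameters came from noncompartmental analysis.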"}, "[19]": {"test_system": "Francisella tularensis subsp. tularensis SCHU S4", "test": "Antibacterial activity against Francisella tularensis SCHU S4 infected C3H HeN mouse assessed as survival at 20 mg/kg, po administered single dose 3 hrs post-bacterial measured after 9 days", "format": "functional"}, "[20]": {"test": "AUC in CD1 mouse at 10 mg/kg, iv administered as bolus dose", "format": "ADME, organism-based", "set-up": "dose 10 mg/kg, route intravenous", "details": "plasma", "summary_of_the_method": "as §2"}, "[21]": {"test_system": "Mus musculus", "test": "Toxicity in CD1 mouse assessed as eosinophil counts at 20 mg/kg, po administered daily once for 5 days measured 3 days after final dose", "format": "organism-based", "set-up": "dose 20 mg/kg, route oral", "details": "in vivo, 72 h", "summary_of_the_method": "as §1"}, "[22]": {"test_system": "Escherichia coli", "test": "Inhibition of epinephrine-induced EspB protein secretion in Escherichia coli 8624 at 5 pM by Western blot", "format": "functional, organism-based", "summary_of_the_method": "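Secreted proteins in cell-free supernatant were TCA-precipitated and immunoblotted with rabbit polyclonal anti-EspA and anti-EspB, with ECL detection.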"}, "[23]": {"test": "Clearance in CD1 mouse at 20 mg/kg, po", "format": "ADME, organism-based", "set-up": "dose 20 mg/kg, route oral", "details": "in vivo", "summary_of_the_method": "as §3"}, "[24]": {"test_system": "Escherichia coli", "test": "Antibacterial activity against Escherichia coli 8624 assessed as induction of SOS response", "format": "functional, organism-based"}, "[25]": {"test_system": "Francisella tularensis subsp. tularensis SCHU S4", "test": "Antibacterial activity against Francisella tularensis SCHU S4 infected in mouse J774 cells assessed as reduction in bacterial CFU at 5 nM relative to control", "format": "functional"}, "[26]": {"molecular_target": "Beta-2 adrenergic receptor (Homo sapiens) (UniProt P07550)", "sequence (P07550 whole entry, looked up)": "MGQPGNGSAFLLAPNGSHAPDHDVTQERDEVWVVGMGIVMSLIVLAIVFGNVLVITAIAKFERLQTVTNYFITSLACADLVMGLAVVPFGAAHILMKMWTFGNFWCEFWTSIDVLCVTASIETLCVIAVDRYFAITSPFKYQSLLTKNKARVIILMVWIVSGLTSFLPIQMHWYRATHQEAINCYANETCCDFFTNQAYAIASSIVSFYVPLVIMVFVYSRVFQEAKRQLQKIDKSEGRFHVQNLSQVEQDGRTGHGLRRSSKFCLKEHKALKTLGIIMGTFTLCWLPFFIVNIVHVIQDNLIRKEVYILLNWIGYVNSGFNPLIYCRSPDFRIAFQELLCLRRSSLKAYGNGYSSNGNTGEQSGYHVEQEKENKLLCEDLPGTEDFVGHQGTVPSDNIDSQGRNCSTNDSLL", "test": "Effect on terbulaline-induced human beta-2-adrenergic receptor activation expressed in HEK293 cells assessed as cAMP release at 5 uM", "format": "functional, cell-based", "summary_of_the_method": "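HEK293 cells carried an EPAC-based cAMP BRET reporter. The agonist for β1 (exogenous) was 1 nM dobutamine, for β2 (endogenous) 100 nM terbutaline, and for β3 (exogenous) 10 nM BRL37344. Each agonist was given alone or with 5 μM compound. Live-cell cAMP was read as triplicate means, representative of 3 experiments.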"}, "[27]": {"test_system": "Mus musculus", "test": "Toxicity in CD1 mouse assessed as change in brain weight at 20 mg/kg, po administered daily once for 5 days measured 3 days after final dose", "format": "organism-based", "set-up": "dose 20 mg/kg, route oral", "details": "in vivo", "summary_of_the_method": "as §1"}, "[28]": {"test_system": "Escherichia coli", "test": "Inhibition of Escherichia coli attaching-effacing lesions formation in infected human HeLa cells at 5 pM by FAS test", "format": "functional, organism-based", "summary_of_the_method": "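HeLa monolayers on glass coverslips were infected with a 1:100 dilution of overnight LB cultures for 6 h at 37 °C, 5% CO2. Cells were permeabilized with 0.2% Triton X-100 and stained with FITC-phalloidin for actin and propidium iodide for bacteria. Whole fields of ≥6 coverslips per strain were scored for AE lesions by fluorescence microscopy.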"}, "[29]": {"test_system": "Salmonella typhimurium", "test": "Antibacterial activity against Salmonella Typhimurium SL1344 infected in 129x1/SvJ mouse assessed as reduction of bacterial CFU in spleen at 20 mg/kg, po after 48 hrs relative to control", "format": "functional"}, "[30]": {"test_system": "Mus musculus", "test": "Toxicity in CD1 mouse assessed as aspartate transaminase levels at 20 mg/kg, po administered daily once for 5 days measured 3 days after final dose", "format": "organism-based", "set-up": "dose 20 mg/kg, route oral", "details": "in vivo, 72 h"}, "[31]": {"test_system": "Escherichia coli", "test": "Bacteriostatic activity against Escherichia coli 8624 at 1 uM", "format": "functional, organism-based"}, "[32]": {"test_system": "Francisella tularensis subsp. tularensis SCHU S4", "test": "Inhibition of virulence gene qseC expression in Francisella tularensis SCHU S4 at 5 pM by quantitative real-time PCR", "format": "functional, organism-based"}, "[33]": {"test_system": "Francisella tularensis subsp. tularensis SCHU S4", "test": "Inhibition of virulence gene pdpA expression in Francisella tularensis SCHU S4 at 5 pM by quantitative real-time PCR", "format": "functional, organism-based"}, "[34]": {"test_system": "Mus musculus", "test": "Toxicity in CD1 mouse assessed as cholesterol levels at 20 mg/kg, po administered daily once for 5 days measured 3 days after final dose", "format": "organism-based", "set-up": "dose 20 mg/kg, route oral", "details": "in vivo, 72 h", "summary_of_the_method": "as §1"}}, "note": "Activity calls are given as the source filed them. The rule behind the calls is not given here.", "data": [{"smiles": "O=S(=O)(Nc1ccccc1)c1ccc(NC(=S)Nc2ccccc2)cc1", "values": [{"measurement": "Activity", "setting": "[1]", "value": 17.6, "unit": "%"}, {"measurement": "Activity", "setting": "[2]", "value": 0, "unit": "%"}, {"measurement": "Activity", "setting": "[3]", "value": "Non-toxic"}, {"measurement": "Activity", "setting": "[4]", "value": "inactive"}, {"measurement": "Activity", "setting": "[5]", "value": "inactive"}, {"measurement": "Activity", "setting": "[6]", "value": "Active"}, {"measurement": "Activity", "setting": "[7]", "value": "Non-toxic"}, {"measurement": "half-life", "setting": "[8]", "value": 5.65, "unit": "h"}, {"measurement": "Activity", "setting": "[9]", "value": 8.1, "unit": "%"}, {"measurement": "Activity", "setting": "[10]", "value": 9.6, "unit": "mg/dL"}, {"measurement": "Activity", "setting": "[11]", "value": "inactive"}, {"measurement": "Activity", "setting": "[12]", "value": 38.5, "unit": "%"}, {"measurement": "bioavailability", "setting": "[13]", "value": 69.3, "unit": "%"}, {"measurement": "Cmax", "setting": "[14]", "value": 4750, "unit": "ng/mL"}, {"measurement": "Activity", "setting": "[15]", "value": 51.7, "unit": "fL"}, {"measurement": "Activity", "setting": "[16]", "value": "Active"}, {"measurement": "Activity", "setting": "[17]", "value": "inactive"}, {"measurement": "Cmax", "setting": "[18]", "value": 2700, "unit": "ng/mL"}, {"measurement": "Activity", "setting": "[19]", "value": 80, "unit": "%"}, {"measurement": "AUC", "setting": "[20]", "value": 2400, "unit": "ng·h/mL"}, {"measurement": "Activity", "setting": "[21]", "value": 0.7, "unit": "%"}, {"measurement": "Activity", "setting": "[22]", "value": "Active"}, {"measurement": "CL/F", "setting": "[23]", "value": 2.34, "unit": "mL/min"}, {"measurement": "Activity", "setting": "[24]", "value": "inactive"}, {"measurement": "fold change (FC)", "setting": "[25]", "value": 10}, {"measurement": "Activity", "setting": "[26]", "value": "inactive"}, {"measurement": "Activity", "setting": "[27]", "value": "Non-toxic"}, {"measurement": "Activity", "setting": "[28]", "value": "Active"}, {"measurement": "fold change (FC)", "setting": "[29]", "value": 10}, {"measurement": "Activity", "setting": "[30]", "value": 120.3, "unit": "U/L"}, {"measurement": "Activity", "setting": "[31]", "value": "inactive"}, {"measurement": "Activity", "setting": "[32]", "value": "Active"}, {"measurement": "Activity", "setting": "[33]", "value": "Active"}, {"measurement": "Activity", "setting": "[34]", "value": 122, "unit": "mg/dL"}]}]}
